Assay results from ChEMBL document CHEMBL1135232, “Synthesis and antiplatelet activity of gemfibrozil chiral analogues” (Bioorg Med Chem Lett, 2002).

How the values were obtained:
Type in all cases: functional
Homo sapiens [1] = species on record: Homo sapiens; assay: Compound concentration that cause 50% inhibition of human platelet aggregation by COL/EPI cartridges
Summary of the method: (§1)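 Human whole blood drawn by forearm venipuncture into 3.8% (0.129 M) buffered sodium citrate (1:9 anticoagulant:blood). Aliquots incubated with compound (in 0.1 N NaOH/water 1:10; final 1–5 mM) 37 °C, 30 min, then loaded into PFA-100 cartridge (collagen/epinephrine or collagen/ADP). Closure time read in seconds; % inhibition calculated against vehicle-treated control blood.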

Homo sapiens [2] = species on record: Homo sapiens; assay: Compound was evaluated for the inhibitory activity against human platelet aggregation by COL/ADP cartridges at a concentration of 1 x 10 e-3 M; summary of the method: as §1
Homo sapiens [3] = species on record: Homo sapiens; assay: Compound was evaluated for the inhibitory activity against human platelet aggregation by COL/ADP cartridges at a concentration of 2 x 10 e-3 M; summary of the method: as §1
Homo sapiens [4] = species on record: Homo sapiens; assay: Compound was evaluated for the inhibitory activity against human platelet aggregation by COL/ADP cartridges at a concentration of 3 x 10 e-3 M; settings: for inhibition at 3000 µM: Homo sapiens; summary of the method: as §1
Homo sapiens [5] = species on record: Homo sapiens; assay: Compound was evaluated for the inhibitory activity against human platelet aggregation by COL/ADP cartridges at a concentration of 4 x 10 e-3 M; settings: for inhibition at 4000 µM: Homo sapiens; summary of the method: as §1
Homo sapiens [6] = species on record: Homo sapiens; assay: Compound was evaluated for the inhibitory activity against human platelet aggregation by COL/ADP cartridges at a concentration of 5 x 10 e-3 M; settings: for inhibition at 5000 µM: Homo sapiens; summary of the method: as §1

Structure (SMILES)	IC50 (Homo sapiens [1]; Homo sapiens) [µM]	inhibition at 1000 µM (Homo sapiens [2]) [%]	inhibition at 2000 µM (Homo sapiens [3]) [%]	inhibition at 3000 µM (Homo sapiens [4]) [%]	inhibition at 4000 µM (Homo sapiens [5]) [%]	inhibition at 5000 µM (Homo sapiens [6]) [%]	IC50 (Homo sapiens [1]) [µM]	Inhibition (Homo sapiens [4]) [%]	Inhibition (Homo sapiens [6]) [%]	Inhibition (Homo sapiens [5]) [%]
Cc1ccc(C)c(OCCCC(C)(C)C(=O)O)c1 [GEMFIBROZIL]	2670	0	2.5	17	100	100				
Cc1ccc(C)c(OCCCC(C)C(=O)O)c1 (single isomer, unassigned; (-))							2610	0	100	
CC(=O)Oc1ccccc1C(=O)O [ASPIRIN]	50	0	0	0	6.76	17.1				
Cc1ccc(C)c(OCCCC(C)C(=O)O)c1 (single isomer, unassigned; (+))	3090	0	0					0.97	5.36	0
CCC(CCCOc1cc(C)ccc1C)C(=O)O (stereo in doubt; 5b)	2420	0	0					3.3	2.57	5.51
CCC(CCCOc1cc(C)ccc1C)C(=O)O (single isomer, unassigned; (+))							4120	0	100	0
Cc1ccc(C)c(OCCCC(C)C(=O)O)c1 (stereo in doubt; 5a)							2470	0.49	24.39	4.39
